# Several values for one entry are separate records, joined by “and”; a condition that tells them apart may be missing. Identical values can stand only once. Activity calls are given as the source filed them.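 The calls were made as follows: active = compounds whose fitted growth inhibition curve reaches half effect at or below twice the top tested dose; inconclusive = flat inhibition between 30 and 70 percent, or poor fit; inactive = the rest.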
# System: Candida glabrata growth, glucose medium, OD600, 48 h
# Experiment: glucose-fed Candida glabrata growth inhibitors – glucose medium, plate reader, dry powder, set 4, dose response (AID 624013)
# Conditions: not given
# In short: (§1)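 System: Candida glabrata yeast cells, whole organism; Buffer or medium: CSM medium supplemented with glucose; Incubation: 48 h at 30 °C, no shaking; Measured by: OD600 absorbance; Controls: amphotericin B at 10 µM as positive control.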
row,SMILES,AC50
1,CC1/C=C/C=C\C=C\C=C\C=C\C=C\C=C\C(O[C@H]2OC(C)C(O)C(N)C2O)CC2OC(O)(CC(O)CC(O)C(O)CCC(O)CC(O)CC(=O)OC(C)C(C)C1O)CC(O)C2C(=O)O (stereo partly drawn),2120 nM

# System: not listed separately
# Experiment: as above
# Conditions: Candida glabrata growth, glucose medium, OD600, 48 h; at 3 µM (top of the series)
# In short: as §1
row,SMILES,"activity change, negative = inhibition"
1,CCOC(=O)N1C(=O)C2(CCCCC2)N(c2ccccc2)C1=S,-11.8% (inactive)
2,CCOC(=O)N1C(=O)C2(CCCCC2)N(c2ccc(Cl)cc2)C1=S,-19.6% (inactive)
3,CCOC(=O)N1C(=O)C2(CCCCC2)N(c2ccc(C)cc2)C1=S,-13.3% (inactive) and -16.5% (inactive)
4,CCOC(=O)N1C(=O)C2(CCCCC2)N(c2ccc(C#N)cc2)C1=S,-17% (inactive)
5,CCOC(=O)N1C(=O)C2(CCCCC2)N(c2ccc(F)cc2)C1=S,-16.3% (inactive)
6,C/C=C/[C@@H]1[C@H]2C[C@@H](C)CC[C@@H]2C(C)=C[C@H]1C(=O)c1c(O)c(-c2ccc(O)cc2)c[nH]c1=O,-2.31% (inactive)
7,CCOC(=O)N1C(=O)C2(CCCCC2)N(c2cccc(C)c2)C1=S,-14.7% (inactive)
